Test results as given in publication PMC8319936 (ACS Omega, 2021).

Experiments:
[1] = Rat pharmacokinetics; assay type: in vivo, Sprague Dawley rats; settings: Sprague Dawley, plasma
How it was run: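 Sprague Dawley rats (N = 3) were dosed i.v. at 1 mpk in 70% PEG or by oral gavage as a methylcellulose suspension. Serial blood samples were anticoagulated and centrifuged to plasma. Parent compound was quantified in plasma, and PK parameters were calculated by noncompartmental analysis.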

[2] = target: catalytic domain of human MMP13 (Homo sapiens, UniProt P45452); experiment: Biochemical MMP-13 FRET assay; settings: vs compound 13
[3] = target: catalytic domain of recombinant human MMP-8 (Homo sapiens, UniProt P22894); experiment: MMP-8 biochemical assay
How it was run: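 FRET cleavage assay with 2 nM recombinant human MMP-8 catalytic domain and 2 μM quenched FRET peptide substrate. Incubated 30 min at 28 °C/80% humidity; fluorescence read at ex 485/em 535 nm.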

[4] = Caco-2 permeability; assay type: in vitro ADME; settings: human, Caco-2, pH 7.4
How it was run: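 Caco-2 cells were seeded at 80,000 cells/cm2 on polycarbonate Transwell filters and grown 21–25 days. Monolayers were pre-equilibrated with HBSS pH 7.4 for 30 min at 37 °C. Dosing solution was 50 mM nominal in HBSS, stirred overnight at room temperature, filtered and added apically (A/B) or basolaterally (B/A). Receiver sampled at 15–150 min, in duplicate. Papp (cm/s) by LC/MS/MS.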

[5] = hPPB; assay type: in vitro ADME; settings: human
[6] = PAMPA permeability; assay type: in vitro ADME
[7] = test system: collagen antibody-induced arthritis; experiment: Murine collagen antibody-induced arthritis; assay type: in vivo, female B10.RIII mice; settings: 100 mg/kg twice daily oral gavage from day 4, day 14
How it was run: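 Female B10.RIII mice, 8–10 weeks old, received 2 mg anti-collagen II monoclonal antibody cocktail i.p., then 37.5 μg LPS i.p. 3 days later. From day 4, compounds or vehicle (1% CMC, 0.015% Tween 80, 10 mL/kg) were given by oral gavage twice daily. Each limb was scored visually daily, days 3–14, and group mean computed. Body weight recorded every other day.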

Chain of catalytic domain of recombinant human MMP-8 (P22894 100-262 limits assumed): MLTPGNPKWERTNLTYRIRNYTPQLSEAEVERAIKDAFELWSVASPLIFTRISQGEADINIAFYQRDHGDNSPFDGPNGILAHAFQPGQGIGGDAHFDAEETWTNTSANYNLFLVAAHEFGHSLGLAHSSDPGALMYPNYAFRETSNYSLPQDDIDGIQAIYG

half-life [1]	loss of potency relative to 13 [2]	IC50 [3]	Papp A→B at 150 min, 50 mM [4]	Papp B→A at 150 min, 50 mM [4]	hPPB (% bound) [5]	Papp [6]	SMILES	overall mean arthritic score vs vehicle control [7]
1.8 h	–	–	–	–	–	–	CCNC(=O)c1nc(-c2ccc3[nH]c(-c4nc(C)no4)cc3c2)c(C)[nH]1 [Compound 15, 4-Methyl-5-[2-(3-methyl-[1,2,4]oxadiazol-5-yl)-1H-indol-5-yl]-1H-imidazole-2-carboxylic Acid Ethylamide]	–
–	10 fold	–	–	–	–	–	Cc1noc(-c2cc3cc(-c4[nH]c(C(=O)NCc5ccccc5)nc4C)ccc3[nH]2)n1 [Compound 21, 4-Methyl-5-[2-(3-methyl-[1,2,4]oxadiazol-5-yl)-1H-indol-5-yl]-1H-imidazole-2-carboxylic Acid Benzylamide]	–
0.9 h	–	3.1 µM	3.5 ×10⁻⁶ cm/s	9 ×10⁻⁶ cm/s	93 % bound	29 ×10⁻⁶ cm/s	Cc1noc(-c2cc3cc(-c4nc(C(=O)NCc5ccncc5)[nH]c4C)ccc3[nH]2)n1 [Compound 17, 4-Methyl-5-[2-(3-methyl-[1,2,4]oxadiazol-5-yl)-1H-indol-5-yl]-1H-imidazole-2-carboxylic Acid (Pyridin-4-ylmethyl)-amide]	significantly reduced
